The source of these data is ChEMBL document CHEMBL3868583, “6-Aryl substituted 4-(4-cyanomethyl) phenylamino quinazolines as a new class of isoform-selective PI3K-alpha inhibitors” (Eur J Med Chem, 2016).

Series [1] concerns MCF7. The experiment in a line: Induction of cell cycle arrest in human MCF7 cells assessed as accumulation at G1 phase at 10 uM after 24 hrs by propidium iodide-staining based FACS analysis (reference value: 50 %). In kind it is functional. In outline: (§1)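 MCF-7 or PC-3 cells treated at indicated concentrations for 24 h, pelleted, PBS-washed, fixed in ice-cold 70% ethanol overnight at 4 °C. RNase 0.2 mg/mL 1 h at 37 °C, propidium iodide 10 µg/mL 30 min dark. 10,000 events (FL2-A vs FL2-W) by flow cytometry; fractions in apoptosis/sub-G1, G1, S, G2-M.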
A general note: In flow cytometry, cells or beads pass a laser one at a time.

For series [2], the system named is Mus musculus. Kind of series: Toxicity in Swiss mouse implanted with Swiss mouse EAC cells assessed as body weight at 25 mg/kg, ip administered for 1 to 9 days measured on day 5 (reference value: 26.2 g). In kind it is organism-based, Ehrlich. Particulars: in vivo.
Series [3] has as its system Mus musculus. Kind of series: Toxicity in Swiss mouse implanted with Swiss mouse EAT cells assessed as mortality at 15 mg/kg, ip administered for 1 to 9 days measured on day 9 and 13. In kind it is organism-based. The conditions noted are these: in vivo. The method in brief: (§2)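 EAC cells harvested from 8–10-day ascitic Swiss mice; 1×10^7 cells injected intramuscularly into right thigh of Swiss male mice on day 0. Randomized next day: treated n=7, saline control n=10 (0.2 ml i.p.). Dosing i.p. days 1–9. […] Body weight and mortality tracked.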

Series [4] concerns MCF7. Kind of series: Induction of cell cycle arrest in human MCF7 cells assessed as accumulation at G2 phase at 20 uM after 24 hrs by propidium iodide-staining based FACS analysis (reference value: 20 %). In kind it is functional. In outline: as §1
Series [5] has as its system MCF7. The experiment in a line: Induction of cell cycle arrest in human MCF7 cells assessed as accumulation at G1 phase at 20 uM after 24 hrs by propidium iodide-staining based FACS analysis (reference value: 50 %). In kind it is functional. The method in brief:
as §1

Series [6] deals with MCF7. Kind of series: Induction of apoptosis in human MCF7 cells assessed as loss of mitochondrial membrane potential at 10 uM after 24 hrs by rhodamine-123-staining based FACS analysis (reference value: 7 % ). In kind it is functional. The method in brief:
(§3)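 Cells (MCF-7 or PC-3) exposed to indicated concentrations for 24 h; rhodamine-123 (5 µM) added 1 h before end. Cells collected, PBS-washed; fluorescence of 10,000 events read in FL-1 by flow cytometry, loss of mitochondrial potential scored as decreased intensity.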

Series [7] is described as follows: Anticancer activity against Swiss mouse EAT cells implanted in Swiss mouse assessed as tumor growth inhibition at 15 mg/kg, ip administered for 1 to 9 days measured on day 13 relative to control. In kind it is functional. The conditions noted are these: read-out: TGI. The method in brief: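 Solid tumor: 1 × 10^7 EAC cells (harvested from 8-10 day ascitic Swiss mice) injected intramuscularly into right thigh of male Swiss mice, day 0; randomized next day (n=7 treated, 10 control). Dosing i.p. days 1-9; saline 0.2 ml control, 5-FU 22 mg/kg reference.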

Series [8] concerns Mus musculus. The experiment in a line: Toxicity in Swiss mouse implanted with Swiss mouse EAT cells assessed as mortality at 25 mg/kg, ip administered for 1 to 9 days measured on day 9 and 13. Particulars: in vivo. In kind it is organism-based. In outline:
as §2

Series [9] relates to MCF7. The experiment in a line: Induction of apoptosis in human MCF7 cells assessed as loss of mitochondrial membrane potential at 30 uM after 24 hrs by rhodamine-123-staining based FACS analysis (reference value: 7 % ). In kind it is functional. The method in brief:
as §3

The test system of series [10] is Mus musculus. Kind of series: Toxicity in Swiss mouse implanted with Swiss mouse EAT cells assessed as body weight at 15 mg/kg, ip administered for 1 to 9 days measured on day 9 (reference value: 22.8 g). In kind it is organism-based. The conditions noted are these: in vivo.
The subject of series [11] is MCF7. Kind of series: Induction of cell cycle arrest in human MCF7 cells assessed as accumulation at G1 phase at 30 uM after 24 hrs by propidium iodide-staining based FACS analysis (reference value: 50 %). In kind it is functional. In outline:
as §1

Series [12] deals with MCF7. The experiment in a line: Induction of cell cycle arrest in human MCF7 cells assessed as accumulation at S phase at 20 uM after 24 hrs by propidium iodide-staining based FACS analysis (reference value: 30 %). In kind it is functional. In outline:
as §1

In series [13] the test system is Mus musculus. Kind of series: Toxicity in Swiss mouse implanted with Swiss mouse EAT cells assessed as body weight at 25 mg/kg, ip administered for 1 to 9 days measured on day 1 (reference value: 21.6 g). In kind it is organism-based. The conditions noted are these: in vivo.
Series [14] addresses Phosphatidylinositol 4,5-bisphosphate 3-kinase catalytic subunit alpha isoform (Homo sapiens, UniProt P42336). The conditions noted are these: MCF7, 30 uM.
Series [15] concerns PC-3. Kind of series: Induction of apoptosis in human PC3 cells assessed as loss of mitochondrial membrane potential at 20 uM after 24 hrs by rhodamine-123-staining based FACS analysis (reference value: 5 % ). In kind it is functional. In outline:
as §3

For series [16], the system named is PC-3. Kind of series: Induction of cell cycle arrest in human PC3 cells assessed as accumulation at G1 phase at 20 uM after 24 hrs by propidium iodide-staining based FACS analysis (reference value: 39 %). In kind it is functional. The method in brief:
as §1

The test system of series [17] is PC-3. Kind of series: Induction of cell cycle arrest in human PC3 cells assessed as accumulation at G2 phase at 10 uM after 24 hrs by propidium iodide-staining based FACS analysis (reference value: 17 %). In kind it is functional. The method in brief: as §1
Series [18] in a line: Downregulation of PI3Kalpha expression in human PC3 cells at 30 uM by Western blot analysis. In kind it is functional, cell-based. The conditions noted are these: PC-3. In outline: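 MCF-7 or PC-3 cells (2 × 10^6) treated with compound, lysed (1 × 10^6 cells) in cold NP-40 buffer with protease inhibitors 30 min on ice, 12,000 g 10 min 4 °C. 50 µg protein per lane on SDS-PAGE, PVDF transfer, 5% milk block, primary antibody 2 h, HRP secondary 1 h, ECL on film; β-actin internal control.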
(In western blotting, separated proteins are transferred to a membrane and probed.)

Series [19] relates to Mus musculus. The experiment in a line: Toxicity in Swiss mouse implanted with Swiss mouse EAC cells assessed as body weight at 70 mg/kg, ip administered for 1 to 9 days measured on day 1 (reference value: 22.8 g). In kind it is organism-based, Ehrlich. The conditions noted are these: in vivo.
Series [20] has as its system Mus musculus. Kind of series: Toxicity in Swiss mouse implanted with Swiss mouse EAC cells assessed as body weight at 70 mg/kg, ip administered for 1 to 9 days measured on day 12 (reference value: 28.4 g). In kind it is organism-based, Ehrlich. Particulars: in vivo.
A short description of series [21]: Cytotoxicity against human PC3 cells assessed as cell growth inhibition after 12 hrs by MTT assay. In kind it is functional. The conditions noted are these: PC-3, 12 h. (Tetrazolium assays rely on reduction of a dye to a coloured formazan, in cell work by metabolically active cells.)
The test system of series [22] is PC-3. The experiment in a line: Induction of apoptosis in human PC3 cells assessed as loss of mitochondrial membrane potential at 10 uM after 24 hrs by rhodamine-123-staining based FACS analysis (reference value: 5 % ). In kind it is functional. The method in brief: as §3
The test system of series [23] is PC-3. Kind of series: Induction of cell cycle arrest in human PC3 cells assessed as accumulation at S phase at 20 uM after 24 hrs by propidium iodide-staining based FACS analysis (reference value: 44 %). In kind it is functional. The method in brief:
as §1

For series [24], the system named is PC-3. The experiment in a line: Induction of cell cycle arrest in human PC3 cells assessed as apoptotic cells at 10 uM after 24 hrs by propidium iodide-staining based FACS analysis (reference value: 2 %). In kind it is functional. In outline: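 PC-3 cells exposed 24 h at indicated concentrations, pelleted, fixed overnight in ice-cold 70% ethanol at 4 °C, RNase 0.2 mg/mL at 37 °C 1 h, propidium iodide 10 µg/mL 30 min in dark; 10,000 events acquired (FL2-A vs FL2-W); DNA histograms modelled for apoptotic (sub-G1), G1, S and G2-M fractions.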

Series [25] concerns PC-3. Kind of series: Induction of cell cycle arrest in human PC3 cells assessed as accumulation at G2 phase at 30 uM after 24 hrs by propidium iodide-staining based FACS analysis (reference value: 17 %). In kind it is functional. The method in brief:
as §1

The subject of series [26] is PC-3. Kind of series: Induction of cell cycle arrest in human PC3 cells assessed as accumulation at G1 phase at 30 uM after 24 hrs by propidium iodide-staining based FACS analysis (reference value: 39 %). In kind it is functional. In outline: as §1

Chain of Phosphatidylinositol 4,5-bisphosphate 3-kinase catalytic subunit alpha isoform (P42336 whole entry, canonical isoform): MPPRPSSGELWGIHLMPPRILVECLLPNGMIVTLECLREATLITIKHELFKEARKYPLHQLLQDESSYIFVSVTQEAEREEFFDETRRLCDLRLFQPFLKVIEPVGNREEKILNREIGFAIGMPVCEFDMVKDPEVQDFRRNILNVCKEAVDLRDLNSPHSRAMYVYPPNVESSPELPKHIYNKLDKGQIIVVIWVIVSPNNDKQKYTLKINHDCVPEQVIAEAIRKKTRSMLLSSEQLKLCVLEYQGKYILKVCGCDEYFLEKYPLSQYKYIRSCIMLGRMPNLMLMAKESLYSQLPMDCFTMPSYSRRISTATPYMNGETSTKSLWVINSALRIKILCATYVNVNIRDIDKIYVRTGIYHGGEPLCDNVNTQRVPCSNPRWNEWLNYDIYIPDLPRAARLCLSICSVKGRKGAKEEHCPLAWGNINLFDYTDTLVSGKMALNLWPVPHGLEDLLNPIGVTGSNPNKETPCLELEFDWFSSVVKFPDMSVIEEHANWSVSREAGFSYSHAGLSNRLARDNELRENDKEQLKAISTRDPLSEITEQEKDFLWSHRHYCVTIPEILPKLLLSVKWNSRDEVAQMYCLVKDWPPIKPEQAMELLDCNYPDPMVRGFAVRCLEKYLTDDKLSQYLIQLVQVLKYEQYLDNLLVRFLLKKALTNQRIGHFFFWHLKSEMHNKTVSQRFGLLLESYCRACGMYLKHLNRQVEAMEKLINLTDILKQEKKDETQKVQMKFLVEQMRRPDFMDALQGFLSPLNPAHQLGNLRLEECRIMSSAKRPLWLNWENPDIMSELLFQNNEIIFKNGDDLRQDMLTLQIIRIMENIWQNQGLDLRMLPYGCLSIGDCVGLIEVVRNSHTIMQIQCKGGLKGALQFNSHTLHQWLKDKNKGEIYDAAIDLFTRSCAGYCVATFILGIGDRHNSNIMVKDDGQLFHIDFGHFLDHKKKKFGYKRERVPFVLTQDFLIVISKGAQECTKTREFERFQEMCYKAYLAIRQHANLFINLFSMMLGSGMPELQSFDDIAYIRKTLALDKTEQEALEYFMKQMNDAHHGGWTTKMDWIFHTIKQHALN

As to `N#CCc1ccc(Nc2ncnc3ccc(-c4ccc5[nH]ccc5c4)cc23)cc1`, the Activity in [1] was 59%; in series [2], 22 g; in series [3], “Non-Toxic”; in series [4], 7%; in [5], 51%; in [6], 12%. Moreover, the Activity result in [8] is listed as “Non-Toxic”; in series [9], 20%; in [10] it was 20.71 g; in series [11], 44%; in series [12] it was 42%; in [13], 20.14 g. Moreover, the inhibition in vivo at 15 mg/kg in series [7] was found to be 34.3%. Besides, in series [14], the inhibition (in general, the drop in the measured response relative to a control, in per cent) was found to be 80%.
For `N#CCc1ccc(Nc2ncnc3ccc(-c4cncc5ccccc45)cc23)cc1`, the Activity came to 14% in series [15]; 65% in [16]; 3% in series [17]; 100% in [18]; 21.42 g in series [19]; 24.33 g in [20]. The Activity in [22] was determined as 8%; in series [23], 26%; in series [24], 4%; in [25] it was 12%; in [26], 42%. Besides, the 50% growth inhibitory concentration (GI50) – broadly, the concentration at which growth is held to half of that of the control – in [21] was determined as 189 µM.
